Source: ChEMBL document CHEMBL5678814, “Novel Mps1 Kinase Inhibitors with Potent Antitumor Activity” (Mol Cancer Ther, 2016)

Legend:
NCI-H1155 = experiment: Antiproliferative activity against human NCI-H1155 cells assessed as cell growth inhibition incubated for 96 hrs by crystal violet staining; settings: NCI-H1155, 96 h
[1] = Synergistic antitumor activity against human LU387 cells xenografted female athymic NMRI mouse model assessed as MTD at 1 mg/kg,po administered twice daily intermittent for 2 days on/5 days off in the presence of paclitaxel relative to control; assay type: functional; settings: time 7 day
HT-1376 = experiment: Antiproliferative activity against human HT-1376 cells assessed as cell growth inhibition incubated for 96 hrs by MTS assay; assay type: functional, cell-based; settings: HT-1376, 96 h
HT-1080 = experiment: Antiproliferative activity against human HT-1080 cells assessed as cell growth inhibition incubated for 96 hrs by MTS assay; assay type: functional, cell-based; settings: HT-1080, 96 h
VCaP = experiment: Antiproliferative activity against human VCaP cells assessed as cell growth inhibition incubated for 96 hrs by MTS assay; assay type: functional, cell-based
[2] = Toxicity in human A2780cis cells xenografted female athymic NMRI mouse model assessed as change in body weight at 2.5 mg/kg, po administered twice daily intermittent for 2 days on/5 days off; assay type: organism-based; settings: in vivo, 168 h, time 7 day
In short: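 A2780cis cells (2×10^6 in 100% Matrigel) implanted s.c. in athymic mice. Treatment started at ~30 mm2. Oral dosing twice daily, 2 days on/5 days off, with PEG 400/ethanol/Solutol vehicle controls. Dose based on individual body weight. Body weight monitored two to three times weekly as toxicity measure; >20% loss deemed toxic.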

NCI-H292 = experiment: Antiproliferative activity against human NCI-H292 cells assessed as cell growth inhibition incubated for 96 hrs by crystal violet staining; settings: NCI-H292, 96 h
Granta-519 = experiment: Antiproliferative activity against human Granta-519 cells assessed as cell growth inhibition incubated for 96 hrs by MTS assay; assay type: functional, cell-based; settings: Granta-519, 96 h
A673 = experiment: Antiproliferative activity against human A673 cells assessed as cell growth inhibition incubated for 96 hrs by MTS assay; assay type: functional, cell-based; settings: A673, 96 h
Malme-3M = experiment: Antiproliferative activity against human Malme-3M cells assessed as cell growth inhibition incubated for 96 hrs by crystal violet staining
Caov-3 cell line = experiment: Antiproliferative activity against human Caov-3 cell line assessed as cell growth inhibition incubated for 96 hrs by crystal violet staining; settings: Caov-3, 96 h
HT1197 = experiment: Antiproliferative activity against human HT1197 cells assessed as cell growth inhibition incubated for 96 hrs by MTS assay; assay type: functional, cell-based; settings: HT1197, 96 h
Misshapen-like kinase 1 = Misshapen-like kinase 1 (Homo sapiens, UniProt Q8N4C8); experiment: Binding affinity to MINK (unknown origin) assessed as dissociation constant
HeLa = experiment: cells; settings: Homo sapiens, 4 h
HCT-116 [3] = experiment: Antiproliferative activity against human TP53 wildtype HCT-116 cells assessed as cell growth inhibition incubated for 96 hrs by crystal violet staining; settings: HCT-116, 96 h
RT-112 = experiment: Antiproliferative activity against human RT-112 cells assessed as cell growth inhibition incubated for 96 hrs by MTS assay; assay type: functional, cell-based; settings: RT-112, 96 h
DU-145 = experiment: Antiproliferative activity against human DU-145 cells assessed as cell growth inhibition incubated for 96 hrs by MTS assay; assay type: functional, cell-based; settings: DU-145, 96 h
JJN-3 = experiment: Antiproliferative activity against human JJN-3 cells assessed as cell growth inhibition incubated for 96 hrs by crystal violet staining; settings: JJN-3, 96 h
RKO = experiment: Antiproliferative activity against human TP53 mutant RKO cells assessed as cell growth inhibition incubated for 96 hrs by crystal violet staining
NCI-H2228 = experiment: Antiproliferative activity against human NCI-H2228 cells assessed as cell growth inhibition incubated for 96 hrs by crystal violet staining; settings: NCI-H2228, 96 h
HCT-116 [4] = experiment: Antiproliferative activity against human TP53 mutant HCT-116 cells assessed as cell growth inhibition incubated for 96 hrs by crystal violet staining; settings: HCT-116, 96 h
NCI-H460 = experiment: Antiproliferative activity against human NCI-H460 cells assessed as cell growth inhibition incubated for 96 hrs by crystal violet staining; settings: NCI-H460, 96 h
NCI-H647 = experiment: Antiproliferative activity against human NCI-H647 cells assessed as cell growth inhibition incubated for 96 hrs by MTS assay; assay type: functional, cell-based; settings: NCI-H647, 96 h
[5] = target: Serine/threonine-protein kinase mTOR (Homo sapiens, UniProt P42345); experiment: Binding affinity to MTOR (unknown origin) assessed as dissociation constant
[6] = target: Mitogen-activated protein kinase 8 (Homo sapiens, UniProt P45983); experiment: Binding affinity to JNK1 (unknown origin) assessed as dissociation constant
[7] = Cmax in male Wistar rat plasma at 0.5 mg/kg, po measured after 24 hrs by LC/-MS/MS analysis; assay type: ADME, organism-based
In short: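 Male Wistar rats given 0.5 mg/kg orally. Plasma collected from 8 min to 24 h, precipitated with ice-cold acetonitrile (1:5), and analysed by LC/MS-MS. Cmax and Tmax read directly from concentration–time profiles.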

U2OS = experiment: Antiproliferative activity against human U2OS cells assessed as cell growth inhibition incubated for 96 hrs by MTS assay; assay type: functional, cell-based
A2780 = experiment: Antiproliferative activity against human A2780 cells assessed as cell growth inhibition incubated for 96 hrs by crystal violet staining; settings: A2780, 96 h
[8] = Synergistic antitumor activity against human MAXF 1384 cells xenografted female athymic NMRI mouse model assessed as MTD at 2 mg/kg,po administered twice daily intermittent for 2 days on/5 days off measured after 48 hrs treatment in the presence of paclitaxel relative to control; assay type: functional; settings: time 9 day
[9] = Volume of distribution at steady state in male Wistar rat plasma at 0.5 mg/kg, iv measured after 24 hrs by LC/-MS/MS analysis; assay type: ADME, organism-based; settings: read-out: Vdss
SK-N-AS = experiment: Antiproliferative activity against human SK-N-AS cells assessed as cell growth inhibition incubated for 96 hrs by crystal violet staining
SK-OV-3 = experiment: Antiproliferative activity against human SK-OV-3 cells assessed as cell growth inhibition incubated for 96 hrs by crystal violet staining; settings: SK-OV-3, 96 h
[10] = Antiproliferative activity against human JMSU-1 cells assessed as cell growth inhibition incubated for 96 hrs by MTS assay; assay type: functional, cell-based; settings: JMSU-1, 96 h
SNU-16 = experiment: Antiproliferative activity against human SNU-16 cells assessed as cell growth inhibition incubated for 96 hrs by MTS assay; assay type: functional, cell-based; settings: SNU-16, 96 h
[11] = Clearance in male Wistar rat blood at 0.5 mg/kg, iv measured after 24 hrs by LC/-MS/MS analysis; assay type: ADME, organism-based

Misshapen-like kinase 1, sequence (Q8N4C8 whole entry): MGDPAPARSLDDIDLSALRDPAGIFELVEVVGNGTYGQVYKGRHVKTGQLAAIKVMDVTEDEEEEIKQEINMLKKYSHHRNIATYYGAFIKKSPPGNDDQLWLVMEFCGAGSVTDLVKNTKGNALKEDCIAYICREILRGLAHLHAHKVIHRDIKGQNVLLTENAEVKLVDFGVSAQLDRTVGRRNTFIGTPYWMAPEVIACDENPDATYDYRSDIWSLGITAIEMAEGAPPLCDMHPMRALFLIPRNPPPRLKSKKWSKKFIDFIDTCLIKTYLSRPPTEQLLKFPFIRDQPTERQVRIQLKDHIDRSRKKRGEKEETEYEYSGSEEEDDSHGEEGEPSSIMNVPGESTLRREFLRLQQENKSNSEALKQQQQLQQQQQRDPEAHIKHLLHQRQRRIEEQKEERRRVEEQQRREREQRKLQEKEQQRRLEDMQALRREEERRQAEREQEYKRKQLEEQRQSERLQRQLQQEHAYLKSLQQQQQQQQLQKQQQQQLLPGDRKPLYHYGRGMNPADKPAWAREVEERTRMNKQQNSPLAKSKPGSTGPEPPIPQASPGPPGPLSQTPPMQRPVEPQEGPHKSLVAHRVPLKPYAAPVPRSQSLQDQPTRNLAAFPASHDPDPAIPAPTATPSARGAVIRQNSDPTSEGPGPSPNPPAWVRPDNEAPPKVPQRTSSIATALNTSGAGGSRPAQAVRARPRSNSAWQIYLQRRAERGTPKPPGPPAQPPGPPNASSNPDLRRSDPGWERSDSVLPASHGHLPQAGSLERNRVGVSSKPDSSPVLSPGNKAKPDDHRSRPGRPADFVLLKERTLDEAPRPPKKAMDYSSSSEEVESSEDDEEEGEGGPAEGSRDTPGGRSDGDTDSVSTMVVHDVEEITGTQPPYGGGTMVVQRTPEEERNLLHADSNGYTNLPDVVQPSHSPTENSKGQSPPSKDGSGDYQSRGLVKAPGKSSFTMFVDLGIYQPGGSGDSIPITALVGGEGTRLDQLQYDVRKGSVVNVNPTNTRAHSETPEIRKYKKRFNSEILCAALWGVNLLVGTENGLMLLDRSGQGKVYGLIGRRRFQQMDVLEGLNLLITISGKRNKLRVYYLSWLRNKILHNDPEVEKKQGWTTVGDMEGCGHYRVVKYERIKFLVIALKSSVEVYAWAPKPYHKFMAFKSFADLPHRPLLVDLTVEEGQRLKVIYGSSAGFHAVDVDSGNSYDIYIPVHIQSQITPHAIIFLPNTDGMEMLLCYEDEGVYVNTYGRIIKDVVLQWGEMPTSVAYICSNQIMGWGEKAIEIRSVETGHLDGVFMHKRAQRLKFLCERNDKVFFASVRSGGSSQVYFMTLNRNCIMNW
Mitogen-activated protein kinase 8, sequence (P45983 whole entry): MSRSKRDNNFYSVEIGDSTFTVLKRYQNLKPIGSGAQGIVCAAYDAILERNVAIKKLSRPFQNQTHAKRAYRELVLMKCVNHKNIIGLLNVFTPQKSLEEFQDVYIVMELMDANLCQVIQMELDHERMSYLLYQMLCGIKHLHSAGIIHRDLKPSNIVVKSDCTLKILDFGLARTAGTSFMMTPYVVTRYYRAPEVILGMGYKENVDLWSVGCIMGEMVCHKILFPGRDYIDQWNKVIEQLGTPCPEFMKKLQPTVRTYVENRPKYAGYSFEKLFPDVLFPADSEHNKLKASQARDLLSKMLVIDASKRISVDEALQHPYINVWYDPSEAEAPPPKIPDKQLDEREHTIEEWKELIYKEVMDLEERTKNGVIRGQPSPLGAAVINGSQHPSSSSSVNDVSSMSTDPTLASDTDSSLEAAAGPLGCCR

Compound `COc1cc(S(C)(=O)=O)ccc1Nc1nc2ccc(-c3ccc(NC(=O)[C@H](C)c4ccc(F)cc4)cc3)cn2n1` [BAY-1161909] has an IC50 (NCI-H1155) of 1.4 µM, an MED [1] of 40% and an IC50 (HT-1376) of 3 µM. For the same compound, the IC50 (HT-1080) was 0.45 µM, the IC50 (VCaP) was over 3 µM and the Activity [2] was “Non-Toxic”. It also gave an IC50 (NCI-H292) of 0.19 µM, an IC50 (Granta-519) of 0.24 µM and an IC50 (A673) of 0.093 µM. It also gave an IC50 (Malme-3M) of 0.2 µM, an IC50 (Caov-3 cell line) of 0.098 µM and an IC50 (HT1197) of over 3 µM. It also gave a Kd (Misshapen-like kinase 1) of 40 µM, an IC50 (HeLa) of 0.056 µM and an IC50 (HCT-116 [3]) of 0.042 µM. It also gave an IC50 (RT-112) of 0.083 µM, an IC50 (DU-145) of 0.16 µM and an IC50 (JJN-3) of 0.1 µM. It also gave an IC50 (RKO) of 0.048 µM, an IC50 (NCI-H2228) of over 3 µM and an IC50 (HCT-116 [4]) of 0.059 µM. It also gave an IC50 (NCI-H460) of 0.11 µM, an IC50 (NCI-H647) of 0.57 µM and a Kd [5] of 40 µM. It also gave a Kd [6] of 0.24 µM, a Cmax [7] of 110 ng/mL and an IC50 (U2OS) of 0.55 µM. The IC50 (A2780) was 0.069 µM, the MED [8] was 80% and the Vd [9] was 2.4 L/kg. The IC50 (SK-N-AS) was 0.097 µM, the IC50 (SK-OV-3) was 3.7 µM and the IC50 [10] was 0.089 µM. The IC50 (SNU-16) was 0.088 µM and the clearance [11] was 3.17 mL/min/kg.
